Assay results from ChEMBL document CHEMBL2086321, “Modulation of thermo-transient receptor potential (thermo-TRP) channels by thymol-based compounds” (Bioorg Med Chem Lett, 2012).

How the values were obtained:
Type in all cases: cell-based
[1] = target: Transient receptor potential cation channel subfamily A member 1 (Rattus norvegicus) (UniProt Q6RI86); assay: Activation of rat TRPA1 expressed in HEK293 cells assessed as stimulation of intracellular Ca2+ levels relative to 100 uM allyl isothiocyanate
Chain of Transient receptor potential cation channel subfamily A member 1 (Rattus norvegicus) (Q6RI86 whole entry): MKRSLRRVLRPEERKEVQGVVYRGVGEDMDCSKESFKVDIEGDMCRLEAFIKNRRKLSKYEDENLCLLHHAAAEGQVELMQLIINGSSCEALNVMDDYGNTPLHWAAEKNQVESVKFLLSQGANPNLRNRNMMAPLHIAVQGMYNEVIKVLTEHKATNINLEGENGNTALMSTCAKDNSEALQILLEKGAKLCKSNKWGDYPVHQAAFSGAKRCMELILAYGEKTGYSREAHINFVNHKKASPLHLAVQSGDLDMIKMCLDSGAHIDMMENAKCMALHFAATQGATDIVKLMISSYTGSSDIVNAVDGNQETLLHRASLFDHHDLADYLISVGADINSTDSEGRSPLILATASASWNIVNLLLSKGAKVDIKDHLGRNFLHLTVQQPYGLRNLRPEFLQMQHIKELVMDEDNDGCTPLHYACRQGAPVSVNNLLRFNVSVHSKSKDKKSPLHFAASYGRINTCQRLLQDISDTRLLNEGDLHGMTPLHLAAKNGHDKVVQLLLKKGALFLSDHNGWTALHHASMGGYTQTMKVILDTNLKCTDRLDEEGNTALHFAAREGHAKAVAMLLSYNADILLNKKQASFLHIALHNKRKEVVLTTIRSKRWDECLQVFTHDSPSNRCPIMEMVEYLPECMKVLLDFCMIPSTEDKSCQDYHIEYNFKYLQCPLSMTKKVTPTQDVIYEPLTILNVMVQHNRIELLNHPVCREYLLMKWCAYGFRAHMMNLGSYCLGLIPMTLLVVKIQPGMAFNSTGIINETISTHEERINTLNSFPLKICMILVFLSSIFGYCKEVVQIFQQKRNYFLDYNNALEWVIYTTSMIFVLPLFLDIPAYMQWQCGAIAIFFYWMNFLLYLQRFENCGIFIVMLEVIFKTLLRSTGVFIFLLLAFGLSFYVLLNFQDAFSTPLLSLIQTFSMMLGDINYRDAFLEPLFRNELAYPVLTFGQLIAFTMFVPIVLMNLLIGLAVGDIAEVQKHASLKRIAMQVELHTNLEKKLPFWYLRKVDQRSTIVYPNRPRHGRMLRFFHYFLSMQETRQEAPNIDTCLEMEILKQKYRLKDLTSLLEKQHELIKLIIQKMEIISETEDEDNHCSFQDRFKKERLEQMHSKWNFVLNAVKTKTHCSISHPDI
Method in brief: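 Efficacy on stably transfected rat TRPA1-HEK293 cells is the intracellular Ca2+ rise expressed as percent of the allyl isothiocyanate response. Means ± SEM, N = 3.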

[2] = target: T1, Transient receptor potential cation channel subfamily A member 1 (Rattus norvegicus, UniProt Q6RI86); assay: Activation of rat TRPA1 expressed in HEK293 cells assessed as stimulation of intracellular Ca2+ levels
T1 sequence (Q6RI86 whole entry): as above
Method in brief: (§1)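 HEK293 cells stably transfected with rat TRPA1, rat TRPM8 or rat TRPV3 cDNA. Compounds were applied and the rise in intracellular Ca2+ was recorded.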

[3] = target: T1, Transient receptor potential cation channel subfamily A member 1; assay: Inhibition of rat TRPA1 expressed in HEK293 cells assessed as reduction in 100 uM allyl isothiocyanate-stimulated increase in intracellular Ca2+ levels
Method in brief: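 Rat TRPA1-HEK293 stable cells were preincubated 5 min with compound, then incubation continued with allyl isothiocyanate.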

[4] = target: Transient receptor potential cation channel subfamily M member 8 (Rattus norvegicus) (UniProt Q8R455); assay: Activation of rat TRPM8 expressed in HEK293 cells assessed as stimulation of intracellular Ca2+ levels relative to 4 uM ionomycin
Chain of Transient receptor potential cation channel subfamily M member 8 (Rattus norvegicus) (Q8R455 whole entry, looked up): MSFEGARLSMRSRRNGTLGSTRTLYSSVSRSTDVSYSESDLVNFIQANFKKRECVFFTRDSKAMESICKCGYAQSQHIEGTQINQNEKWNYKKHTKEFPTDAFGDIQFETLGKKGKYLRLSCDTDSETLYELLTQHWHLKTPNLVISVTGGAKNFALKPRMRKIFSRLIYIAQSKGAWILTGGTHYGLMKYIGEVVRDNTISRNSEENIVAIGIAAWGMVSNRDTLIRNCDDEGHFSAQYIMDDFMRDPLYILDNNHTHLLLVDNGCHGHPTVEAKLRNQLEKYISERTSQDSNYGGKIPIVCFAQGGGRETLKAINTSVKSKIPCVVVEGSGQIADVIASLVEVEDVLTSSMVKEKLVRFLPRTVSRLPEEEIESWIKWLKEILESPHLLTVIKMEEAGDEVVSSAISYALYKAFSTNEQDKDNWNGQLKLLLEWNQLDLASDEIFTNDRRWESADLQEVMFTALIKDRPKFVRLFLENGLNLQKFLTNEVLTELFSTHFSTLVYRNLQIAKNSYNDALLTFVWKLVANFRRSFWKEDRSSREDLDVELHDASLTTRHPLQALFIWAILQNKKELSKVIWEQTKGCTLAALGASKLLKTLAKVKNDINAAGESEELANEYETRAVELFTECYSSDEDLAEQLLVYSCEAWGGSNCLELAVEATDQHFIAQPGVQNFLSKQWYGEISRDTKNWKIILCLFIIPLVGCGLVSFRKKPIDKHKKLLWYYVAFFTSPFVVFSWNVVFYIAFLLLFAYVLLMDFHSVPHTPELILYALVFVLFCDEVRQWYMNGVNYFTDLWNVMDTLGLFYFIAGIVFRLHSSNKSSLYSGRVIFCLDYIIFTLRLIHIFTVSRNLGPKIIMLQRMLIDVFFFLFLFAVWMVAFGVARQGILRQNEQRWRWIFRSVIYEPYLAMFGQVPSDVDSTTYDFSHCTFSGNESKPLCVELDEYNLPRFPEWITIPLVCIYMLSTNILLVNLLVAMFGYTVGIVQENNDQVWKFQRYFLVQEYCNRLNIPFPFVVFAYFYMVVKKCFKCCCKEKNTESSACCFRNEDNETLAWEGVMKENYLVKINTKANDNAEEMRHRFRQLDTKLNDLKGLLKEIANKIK
Method in brief: (§2)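 Efficacy on HEK293 cells stably expressing rat TRPM8 or rat TRPV3 is the intracellular Ca2+ elevation expressed as percent of the ionomycin response.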

[5] = target: T2, Transient receptor potential cation channel subfamily M member 8 (Rattus norvegicus, UniProt Q8R455); assay: Inhibition of rat TRPM8 expressed in HEK293 cells assessed as reduction in […] icilin-stimulated increase in intracellular Ca2+ levels
T2 sequence (Q8R455 whole entry): as the sequence (Q8R455 whole entry, looked up) above

[6] = target: T2, Transient receptor potential cation channel subfamily M member 8; assay: Inhibition of rat TRPM8 expressed in HEK293 cells assessed as reduction in 20 uM menthol-stimulated increase in intracellular Ca2+ levels
Method in brief: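 IC50 on rat TRPM8 stably expressed in HEK293 cells, measured as inhibition of the intracellular Ca2+ response to icilin or menthol. Means ± SEM, N = 3.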

HEK293 = assay: Activation of rat TRPV3 expressed in HEK293 cells assessed as stimulation of intracellular Ca2+ levels relative to 4 uM ionomycin; method in brief: as §2
[7] = Inhibition of rat TRPV3 expressed in HEK293 cells assessed as reduction in 100 uM thymol-stimulated increase in intracellular Ca2+ levels
[8] = target: T2, Transient receptor potential cation channel subfamily M member 8; assay: Activation of rat TRPM8 expressed in HEK293 cells assessed as stimulation of intracellular Ca2+ levels; method in brief: as §1
[9] = Activation of rat TRPV3 expressed in HEK293 cells assessed as stimulation of intracellular Ca2+ levels; method in brief: as §1

Row | SMILES | Efficacy [1] [%] | EC50 [2] [µM] | IC50 [3] [µM] | Efficacy [4] [%] | IC50 [5] [µM] | IC50 [6] [µM] | IC50 [7] [µM] | EC50 [8] [µM] | EC50 [9] [µM] | Efficacy (HEK293) [%]
1 | Cc1ccc(C(C)C)c(NC(=O)Oc2ccc(C(F)(F)F)cc2)c1 | 178 | 41 | 4.1 | < 10 | 23.1 | 73.7 | 50.3 | – | – | < 10
2 | COc1ccc(NC(=O)Oc2cc(C)ccc2C(C)C)cc1 | 264 | 7.4 | 4.5 | 30.3 | 2.5 | 5.2 | 64.3 | 5.1 | – | < 10
3 | Cc1ccc(C(C)C)c(NC(=O)Cc2ccc(-c3ccccc3)cc2)c1 | 212 | 6.5 | 3.9 | < 10 | 31.2 | 78.3 | 29.7 | – | 6.3 | 39.3
4 | Cc1ccc(C(C)C)c(NC(=O)Nc2ccc(C(C)(C)C)cc2)c1 | 235 | 4.3 | 25 | < 10 | > 100 | 26.7 | 3.3 | – | 7.6 | 31.6
5 | Cc1ccc(C(C)C)c(C(=O)Oc2ccc(-c3ccccc3)cc2)c1 | 195 | 7.4 | 12.7 | < 10 | > 100 | > 100 | 2.9 | – | 14.5 | 64.3
6 | Cc1ccc(C(C)C)c(C(=O)NCCc2c[nH]c3ccc(OCc4ccccc4)cc23)c1 | 241 | 25.9 | 70.2 | < 10 | 69.4 | 61.4 | 41.9 | – | – | < 10
7 | Cc1ccc(C(C)C)c(C(=O)Nc2ccc(Cl)cc2)c1 | < 10 | – | 26.1 | 43.2 | 4.8 | 5 | 4.9 | 0.85 | 11.8 | 43.4
8 | Cc1ccc(C(C)C)c(NC(=O)c2ccc(C(C)(C)C)cc2)c1 | 204 | 6.4 | 8.8 | 24.5 | 1 | 1 | 6.2 | 0.44 | 10.6 | 34.8
9 | Cc1ccc(C(C)C)c(NC(=O)Oc2ccc(C(C)(C)C)cc2)c1 | 132 | 1.3 | 0.78 | < 10 | 0.7 | 0.85 | 1.9 | – | 1.4 | 62.5
10 | Cc1ccc(C(C)C)c(O)c1 [THYMOL] | 119 | 287 | 125 | 31.1 | 315 | 169 | – | 52.2 | 84.1 | 34.7
11 | Cc1ccc(C(C)C)c(NC(=O)Cc2cccc(I)c2)c1 | 154 | 20.5 | 43.2 | < 10 | 11.6 | 14.1 | 20.4 | – | 15.9 | 15
12 | COc1ccc(NC(=O)Nc2cc(C)ccc2C(C)C)cc1 | 114 | 14.1 | 34.4 | < 10 | 38.5 | 77.5 | 85.4 | – | – | < 10
13 | Cc1ccc(C(C)C)c(NC(=O)Nc2ccc(-c3ccccc3)cc2)c1 | 224 | 32.2 | 27.9 | < 10 | 37.4 | 25.4 | 12.8 | – | 5.9 | 16.9
14 | Cc1ccc(C(C)C)c(N)c1 | 57.4 | 64.2 | 212 | 33.8 | 238 | 113 | > 100 | 43.4 | – | < 10

Continued, in another order:

Row | Efficacy [1] [%] | EC50 [2] [µM] | IC50 [3] [µM] | Efficacy [4] [%] | IC50 [5] [µM] | IC50 [6] [µM] | IC50 [7] [µM] | EC50 [8] [µM] | EC50 [9] [µM] | SMILES | Efficacy (HEK293) [%]
15 | 149 | 1 | 2.7 | < 10 | 6.5 | 5 | 9.7 | – | 4.9 | COc1ccc(C(=O)Oc2cc(C)ccc2C(C)C)cc1 | 23.1
16 | 65.4 | 3.9 | 3.6 | 13.9 | 3.2 | 4.4 | 75.1 | 45.8 | 59.7 | Cc1ccc(C(C)C)c(C(=O)Nc2ccc(C(F)(F)F)cc2)c1 | 22.1
17 | < 10 | – | > 100 | 64.1 | 0.6 | 0.32 | 75.4 | 0.27 | – | Cc1ccc(C(C)C)c(C(=O)NCCc2ccccc2)c1 | < 10
18 | 204 | 3.3 | 5.5 | < 10 | 21.2 | 18.6 | 6.5 | – | 7.7 | Cc1ccc(C(C)C)c(OC(=O)c2ccc(-c3ccccc3)cc2)c1 | 33.8
19 | 97.9 | 0.6 | 0.84 | 40 | 1.9 | 1.2 | 1.1 | 0.6 | 1.2 | Cc1ccc(C(C)C)c(C(=O)Nc2ccc(C(C)(C)C)cc2)c1 | 36.5
20 | 149 | 45.9 | > 100 | 58.1 | 14.7 | 15.2 | > 100 | 4.8 | – | COc1ccc(C(=O)Nc2cc(C)ccc2C(C)C)cc1 | < 10
21 | 226 | 1.8 | 20.9 | < 10 | > 100 | > 100 | 1.5 | – | 3.8 | Cc1ccc(C(C)C)c(OC(=O)Cc2ccc(-c3ccccc3)cc2)c1 | 52.7
22 | 194 | 3.6 | 3.6 | < 10 | > 100 | 77.4 | 5 | – | 4 | COc1ccc(OC(=O)c2cc(C)ccc2C(C)C)cc1 | 27.1
